Screening data from PubChem BioAssay.
Compounds with a hit are over-represented: about 4% of the library has one in this group of screens.
TAAR1 antag: human TAAR1 antagonists, primary screen, Fluo-8 calcium fluorescence, CHO RD-HGA16 cells; Trace amine-associated receptor 1 (Homo sapiens), Q96RJ0; antagonist; inhibition, % at 3 µM; hit rate 1.5% among 360,000; AID 624466, 2012;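 active means inhibition above a per-plate cutoff, the mean inhibition of test compounds on that plate plus 3 SD, cut at about 49% in these data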;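 further: 0% = DMSO plus EC80 beta-PEA response and 100% = DMSO alone without agonist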
Target sequence (Q96RJ0 whole entry, looked up): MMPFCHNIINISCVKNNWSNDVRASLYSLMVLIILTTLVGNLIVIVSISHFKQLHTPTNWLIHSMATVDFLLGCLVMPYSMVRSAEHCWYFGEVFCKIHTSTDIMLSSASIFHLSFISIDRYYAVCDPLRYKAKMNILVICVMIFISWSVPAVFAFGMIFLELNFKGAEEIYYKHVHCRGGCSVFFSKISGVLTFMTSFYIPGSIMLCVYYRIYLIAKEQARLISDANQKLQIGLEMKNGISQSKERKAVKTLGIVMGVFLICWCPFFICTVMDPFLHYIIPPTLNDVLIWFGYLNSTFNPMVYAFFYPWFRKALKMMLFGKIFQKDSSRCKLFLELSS
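System: RD-HGA16 CHO cells with stable hTAAR1 and Gα16 | Probe or stimulus: EC80 β-phenethylamine stimulus | Dosing: 3 µM, single point | Times: Dye loading 75 min at 37 °C, then 30 min room temperature | Measured by: Fluo-8 calcium-sensitive fluorescence | Read-out basis: % inhibition of agonist calcium response | Replicates: n of 1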
CHO parental Ca: ATP-evoked calcium signal inhibitors, parental CHO, primary screen, counter-screen for OX1R antagonist project, cell-based, fluorescence, Fluo-8 calcium dye. parental CHO-K1, ATP-induced calcium, Fluo-8 fluorescence. inhibition, % at 5.6 µM. AID 463079, 2010. hit rate 0.63% among 330,000;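 active means inhibition above that plate's mean sample inhibition plus 3 SD, cut at about 26% in these data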;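 further: 0% = ATP-challenged DMSO wells and 100% = DMSO wells without ATP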
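Material: Parental CHO cells | Reagent: ATP | Compound dosing: Single nominal dose of 5.6 µM per compound | Detection: Intracellular calcium via Fluo-8 no-wash fluorescent dye | Read-out: % inhibition of ATP-induced calcium mobilization | Benchmarks: Low control ATP plus DMSO, high control DMSO only | Replicates: Singlicate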
TAAR1 ag: human TAAR1 agonists, primary screen, Fluo-8 calcium fluorescence, CHO RD-HGA16 cells; Trace amine-associated receptor 1 (Homo sapiens), Q96RJ0; vehicle wells 0%, saturating PEA agonist 100%; activation, % at 3 µM; hit rate 0.99% among 360,000; AID 624467, 2012;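 active means activation above the mean activation of all test compounds in the run plus 3 SD, cut at about 38% in these data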
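System: CHO-derived RD-HGA16 cells with stable Gα16 and human TAAR1. Times: 17-24 h plating, Fluo-8 75 min 37 °C, 30 min RT. Measured by: calcium-sensitive Fluo-8 signal, excitation 470-495, emission 515-575 nm. Read-out basis: % activation relative to PEA EC100 response. Control set: DMSO and PEA EC100. Repeats: no replicates (n 1).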
OX1R antag-1: OX1R (HCRTR1) antagonists, primary screen, fluorescence, CHO/OX1R cells, Fluo-8 calcium, orexin A; Orexin/Hypocretin receptor type 1 (Homo sapiens), O43613; Fluo-8 calcium fluorescence; hit rate 0.43% among 330,000; AID 434989, 2010; inhibition, % at 5 µM;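 active means inhibition above its plate's threshold, mean inhibition of all tested compounds on the plate plus 3 SD, cut at about 37% in these data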;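 further: 0% = orexin A challenge wells and 100% = SB-334867-A antagonist wells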
Target sequence (O43613 whole entry, looked up): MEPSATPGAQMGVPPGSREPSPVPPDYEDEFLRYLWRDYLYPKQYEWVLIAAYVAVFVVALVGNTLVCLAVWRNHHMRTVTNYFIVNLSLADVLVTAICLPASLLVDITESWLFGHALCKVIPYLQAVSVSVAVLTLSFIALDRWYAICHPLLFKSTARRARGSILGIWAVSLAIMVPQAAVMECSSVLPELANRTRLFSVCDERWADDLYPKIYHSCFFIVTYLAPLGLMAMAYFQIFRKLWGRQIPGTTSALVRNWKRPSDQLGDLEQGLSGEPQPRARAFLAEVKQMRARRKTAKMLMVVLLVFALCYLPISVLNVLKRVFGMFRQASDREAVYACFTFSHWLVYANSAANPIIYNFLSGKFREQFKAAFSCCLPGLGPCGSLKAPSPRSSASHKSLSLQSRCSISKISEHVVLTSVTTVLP
OX1R antag-2: antagonists of human orexin 1 receptor (OX1R) | Orexin/Hypocretin receptor type 1 (Homo sapiens), O43613 | OX1R-expressing cells, FRET antagonist read-out | inhibition, % at 6.6 µM | hit rate 1.8% among 330,000 | AID 485270, 2010; in the data active means inhibition mostly above about 38%, no sharp cut-off; inactive means mostly below about 40%;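 further: 0% = agonist challenge alone and 100% = reference antagonist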
An asterisk follows results filed as active; x = no result given.

SMILES | TAAR1 antag | CHO parental Ca | TAAR1 ag | OX1R antag-1 | OX1R antag-2
CCOC(=O)N1C(=O)NC(=O)C1c1ccc(Cl)cc1 (stereo not given) | -34.7 | x | 0.9 | x | x
S=C(NCCc1ccccc1)N1CCN(C23CC4CC(CC(C4)C2)C3)CC1 | 14.8 | -8.7 | 37.5* | -20.1 | 10.4
CCCCCCCCC[n+]1cccc2c3ccccc3ccc21 | x | 85.8* | x | 93.7* | 76.4
COc1ccc(C(O)c2nc(-c3cc4ccccc4o3)cs2)cc1 (stereo not given) | 49.3* | x | 31.5 | x | x
CC(Oc1ccc(Cl)cc1)C(=O)Nc1cccc(S(=O)(=O)N2CCCC2)c1 (stereo not given) | -15.3 | x | 7.5 | x | x
CCC(c1nnc(SCC(=O)Nc2c(F)cccc2F)n1Cc1ccccc1)N(C)C (stereo not given) | 2.5 | -0.4 | 0.6 | -16.9 | 27.8
COc1cc2cccc(OC)c(=O)c2c(O)c1OC | -11.3 | 0.1 | 8.4 | -7.8 | 65.8*
COc1ccc(-c2csc(NC(=O)c3c(OC)cccc3OC)n2)cc1 | -44.5 | -15.3 | 6.3 | 2.5 | 67.6*
CCN1/C(=C/c2ccc3ccccc3[n+]2CCCS(=O)(=O)[O-])C=Cc2cc(C)ccc21 | 4.5 | x | -0.5 | x | x
COc1ccc(-c2noc(CCC(=O)N3CCN(c4cccc(OC)c4)CC3)n2)cc1 | 52.7* | -21.9 | 10.8 | -22.0 | 9.4
Cc1nn(Cc2ccc(Cl)c(Cl)c2)c(C)c1NC(=O)c1cc(CC(C)C)on1 | 0.5 | 32.9* | -1.3 | -26.8 | 17.1
COc1ccc(-c2sc3ccccc3c2C#Cc2cncn2C)cc1 | 8.2 | -11.6 | 0.9 | -1.2 | 10.9
Cc1ccc2oc(C(=O)NCc3ccc4c(c3)OCO4)c(C)c2c1 | 8.5 | -5.2 | 11.3 | -14.1 | 59.2
CC(C)c1nnc(N2C(=O)C(O)=C(C(=O)c3cccs3)C2c2ccccc2)s1 (stereo not given) | 25.0 | x | 40.0* | x | x
CC(C)CN1Cc2ccccc2Oc2cc(Br)ccc2S1(=O)=O | -18.3 | -39.2 | 31.7 | -37.8 | 22.6
CCCCCC(=O)N/N=C/c1ccc([N+](=O)[O-])o1 | -8.7 | -5.8 | 3.9 | 5.6 | 35.5*
COc1ccc(/C=N/NC(=O)c2nn(-c3ccccc3)c(=O)c3c(N)scc23)cc1 | 19.2 | -3.0 | 5.3 | 0.4 | 70.0*
Cc1cccc(C(=O)NCCC(=O)Nc2ccc(C#N)cc2)c1 | 5.5 | -2.0 | -3.3 | -7.5 | 10.8
CC(C)NC(=O)OC[C@H]1O[C@H](C#Cc2ccc(C(C)(C)C)cc2)C=C[C@H]1O | -21.8 | x | -0.7 | x | x
Cc1ccc(C)c(NC(=O)c2ccccc2NS(=O)(=O)c2cc([N+](=O)[O-])ccc2C)c1 | 1.1 | 7.0 | 8.2 | 6.9 | 55.1*
CCOC(=O)[C@]12CCC=C1N(Cc1ccc3c(c1)OCO3)C(=O)[C@H](CC(=O)N1CCCC1)C2 | -9.2 | x | 1.2 | x | x
COc1ccc(NC(=S)NC(NC(=O)c2cccc(Cl)c2)C(Cl)(Cl)Cl)c([N+](=O)[O-])c1 (stereo not given) | 10.1 | 26.3* | 28.6 | 7.4 | 30.8
Cc1onc(-c2ccccc2)c1NC(=O)Nc1c(-c2ccccc2)noc1C | 6.8 | -23.7 | 2.5 | -23.4 | 51.1*
COc1ccc(-n2ccnc(SCC(=O)NC3CCCC3)c2=O)cc1 | 0.9 | -6.0 | -0.4 | -7.5 | 44.6*
O=[N+]([O-])c1ccc(NS(=O)(=O)c2ccc(Cl)c(Cl)c2)cc1 | -30.5 | x | 2.7 | x | x
SMILES | TAAR1 antag | CHO parental Ca | TAAR1 ag | OX1R antag-1 | OX1R antag-2
O=c1c([N+](=O)[O-])c(N2CCCC2)c2ccccc2n1-c1ccccc1 | -24.2 | -5.7 | 2.0 | -8.0 | -4.4
O=C(COc1ccc([N+](=O)[O-])cc1)Nc1ccc(S(=O)(=O)N2CCOCC2)cc1 | -7.5 | 2.6 | 47.1* | -0.3 | 6.2
CCN1CCN(Cc2nc3ccc([N+](=O)[O-])cc3c(=O)n2-c2ccc(OC)cc2OC)CC1 | -14.6 | -14.6 | 0.3 | 0.8 | 34.2*
Cc1c(C(=O)NCC2COc3ccccc3O2)oc2ccc(S(=O)(=O)N3CCOCC3)cc12 (stereo not given) | 58.1* | 8.1 | 33.3 | 5.3 | 25.2
O=C(CN1CCOCC1)Nc1scc2c1c(=O)oc1ccccc12 | 53.2* | 0.7 | 16.2 | 10.3 | 4.2
COCCn1c(C)cc(C(=O)COC(=O)/C=C/c2c(C)nn(C3CCS(=O)(=O)C3)c2Cl)c1C (stereo not given) | 5.7 | -7.4 | 4.3 | -21.5 | 18.9
O=C(Cc1csc(NC(=O)Nc2ccc(Cl)cc2)n1)NC1CCCC1 | 46.3 | 34.9* | 13.0 | 14.2 | 16.0
COc1ccc(C(=O)Nc2ccc(-c3ccc(C)o3)cc2)cc1S(=O)(=O)N1CCOCC1 | 67.8* | 10.8 | 17.4 | -2.2 | 40.7
COC(=O)C(Cc1ccc(OC(=O)c2ccc(C(F)(F)F)cc2)cc1)N1Cc2ccccc2C1=O (stereo not given) | x | 40.2* | x | 36.4 | 10.7
CCC(=O)Nc1nc(CC(=O)Nc2ccccc2OC)cs1 | -12.0 | -1.5 | 10.6 | -8.6 | 14.8
N#Cc1ccc(OS(=O)(=O)c2ccc(-c3ccon3)s2)cc1 | 2.6 | 34.1* | 1.9 | 4.9 | 16.5
O=C(NNc1ccc([N+](=O)[O-])cc1[N+](=O)[O-])c1ccco1 | x | -6.8 | x | -19.9 | 86.5*
O=c1[nH]c(=O)c2nnc(N/N=C\c3ccc(O)cc3)nc2[nH]1 | -14.9 | -8.4 | 9.3 | -14.2 | 62.1*
CCOC(=O)C1=NN(c2ccc(C)cc2)CC1C(=O)OC (stereo not given) | -15.1 | 0.4 | 0.0 | -5.5 | 26.8
COC(=O)C(Cc1ccc(OC(=O)c2ccc(Cl)cc2)cc1)N1Cc2ccccc2C1=O (stereo not given) | 44.7 | 52.7* | 15.7 | 41.3* | 22.9
CC(C)(C)c1ccc(C(=O)CCC(=O)OCC(=O)NCCc2ccc(S(N)(=O)=O)cc2)cc1 | 62.5* | 24.3 | 23.6 | 35.1 | 6.7
COc1ccc(C2/C=C\CN(S(=O)(=O)c3cccc4cccnc34)CC(=O)N2Cc2ccc(F)cc2)cc1 (stereo not given) | 50.0* | -23.2 | 12.6 | -30.2 | 40.5
O=C(Cc1ccccc1)N/N=C/c1ccc2cccc(O)c2n1 | 0.4 | -11.2 | 7.2 | -19.0 | 43.0
O=C(O)C(CCc1ccccc1)N1C(=O)c2ccccc2C1=O (stereo not given) | 3.0 | x | 1.7 | x | x
